Converted amounts (≈) assume the structure as drawn. The source made the active and inactive calls. No cut-off for these calls is given here.
Columns and labels:
[1] = test system: Trichophyton mentagrophytes; test: Antifungal activity against Trichophyton mentagrophytes assessed as lowest concentration required for total inhibition broth dilution assay; assay type: functional; conditions: read-out: MIC100
Procedure, shortened: (§1)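 Broth dilution against dermatophytes, C. albicans ATCC 10231 and 14053, and C. neoformans. The end point is the lowest concentration with total inhibition. "<" marks the lowest level tested, and ">" marks partial growth at that dilution.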

Epidermophyton floccosum = test: Antifungal activity against Epidermophyton floccosum assessed as lowest concentration required for total inhibition broth dilution assay; assay type: functional; conditions: read-out: MIC100; procedure, shortened: as §1
Nannizzia gypsea = test: Antifungal activity against Microsporum gypseum assessed as lowest concentration required for total inhibition broth dilution assay; assay type: functional; conditions: read-out: MIC100; procedure, shortened: as §1
Candida albicans [2] = test: Antifungal activity against Candida albicans in mouse vaginal infection model compound applied intravaginally as 2% formulation in an aqueous propylene glycol cream for 4 days bid; assay type: functional, organism-based; conditions: Vagina
Procedure, shortened: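 Mice with vaginal C. albicans infection, following Wildfeuer's method. The compound was applied intravaginally as a 2% formulation in an aqueous propylene glycol cream, twice daily for 4 days. Read-out was animals cured over total number infected.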

Candida albicans [3] = test: Antifungal activity against Candida albicans ATCC 14053 assessed as lowest concentration required for total inhibition by broth dilution assay; assay type: functional; conditions: read-out: MIC100; procedure, shortened: as §1
Candida albicans [4] = test: Antifungal activity against Candida albicans ATCC 10231 assessed as lowest concentration required for total inhibition by broth dilution assay; assay type: functional; conditions: read-out: MIC100; procedure, shortened: as §1
[5] = Lipophilic-hydrophilic balance, Rm of the compound assessed as change in compound Rm to miconazole Rm by reverse-phase TLC method; assay type: physicochemical
Cryptococcus neoformans = test: Antifungal activity against Cryptococcus neoformans assessed as lowest concentration required for total inhibition by broth dilution assay; assay type: functional; conditions: read-out: MIC100; procedure, shortened: as §1
Microsporum audouinii = test: Antifungal activity against Microsporum audouinii assessed as lowest concentration required for total inhibition broth dilution assay; assay type: functional; conditions: read-out: MIC100; procedure, shortened: as §1
Staphylococcus aureus = test: Antibacterial activity against Staphylococcus aureus ATCC 12600 assessed as lowest concentration required for total inhibition by broth microdilution assay; assay type: functional; conditions: read-out: MIC100
Procedure, shortened: (§2)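 Broth microdilution against the listed ATCC […] strains. The value is the lowest concentration giving total inhibition. "<" marks the lowest level tested, and ">" marks partial growth at that dilution.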

[6] = test system: Erysipelothrix rhusiopathiae; test: Antibacterial activity against Erysipelothrix insidiosa ATCC 19414 assessed as lowest concentration required for total inhibition by broth microdilution assay; assay type: functional; conditions: read-out: MIC100; procedure, shortened: as §2
Cutibacterium acnes = test: Antibacterial activity against Corynebacterium acnes ATCC 11828 assessed as lowest concentration required for total inhibition by broth microdilution assay; assay type: functional; conditions: read-out: MIC100; procedure, shortened: as §2
Pasteurella multocida = test: Antibacterial activity against Pasteurella multocida ATCC 19427 assessed as lowest concentration required for total inhibition by broth microdilution assay; assay type: functional; conditions: read-out: MIC100; procedure, shortened: as §2
Enterococcus faecalis = test: Antibacterial activity against Streptococcus faecalis ATCC 14506 assessed as lowest concentration required for total inhibition by broth microdilution assay; assay type: functional; conditions: read-out: MIC100; procedure, shortened: as §2
[7] = silicone oil-impregnated silica gel, MeCN-H2O-AcOH

CCCCCCCC(=O)OC(Cn1ccnc1)c1ccc(Cl)cc1Cl.O=[N+]([O-])O (stereo not drawn)
MIC [1]: 10 µg/mL
MIC (Epidermophyton floccosum): < 0.1 µg/mL
MIC (Nannizzia gypsea): 10 µg/mL
Activity (Candida albicans [2]): inactive
MIC (Candida albicans [3]): 30 µg/mL
MIC (Candida albicans [4]): 30 µg/mL
deltaRm [5, 7]: 0.1
MIC (Cryptococcus neoformans): < 1 µg/mL

O=C(OC(Cn1ccnc1)c1ccc(Cl)cc1)c1ccc(Cl)cc1.O=[N+]([O-])O (stereo not drawn)
MIC [1]: > 100 µg/mL
MIC (Epidermophyton floccosum): 100 µg/mL
MIC (Candida albicans [3]): > 100 µg/mL
MIC (Candida albicans [4]): > 100 µg/mL
MIC (Microsporum audouinii): 100 µg/mL
deltaRm [5, 7]: -0.31
MIC (Cryptococcus neoformans): 10 µg/mL

O=C(Cc1ccc(Cl)cc1)OC(Cn1ccnc1)c1ccc(Cl)cc1.O=C(O)C(=O)O (stereo not drawn)
MIC [1]: 10 µg/mL
MIC (Epidermophyton floccosum): 1 µg/mL
MIC (Candida albicans [3]): 50 µg/mL
MIC (Candida albicans [4]): 50 µg/mL
MIC (Microsporum audouinii): 10 µg/mL
deltaRm ([5]; octanol/water): -0.42

CCCCCC(=O)SC(Cn1ccnc1)c1ccc(Cl)cc1Cl.O=[N+]([O-])O (stereo not drawn)
MIC [1]: 30 µg/mL
MIC (Epidermophyton floccosum): < 0.1 µg/mL
MIC (Nannizzia gypsea): 30 µg/mL
Activity (Candida albicans [2]): inactive
MIC (Candida albicans [3]): 30 µg/mL
MIC (Candida albicans [4]): 100 µg/mL
deltaRm [5, 7]: -0.05
MIC (Cryptococcus neoformans): 1 µg/mL

O=C(O)C(=O)O.O=C(Oc1ccc(Cl)cc1)OC(Cn1ccnc1)c1ccc(Cl)cc1 (stereo not drawn)
MIC [1]: 10 µg/mL
MIC (Epidermophyton floccosum): 10 µg/mL
MIC (Candida albicans [3]): > 100 µg/mL
MIC (Candida albicans [4]): > 100 µg/mL
MIC (Microsporum audouinii): 100 µg/mL
deltaRm [5, 7]: -0.52

CCCCOC(=S)SC(Cn1ccnc1)c1ccc(Cl)cc1Cl.O=[N+]([O-])O (stereo not drawn)
MIC [1]: 3 µg/mL
MIC (Epidermophyton floccosum): < 0.1 µg/mL
MIC (Nannizzia gypsea): 3 µg/mL
Activity (Candida albicans [2]): Active
MIC (Candida albicans [3]): 10 µg/mL
MIC (Candida albicans [4]): 30 µg/mL
deltaRm [5, 7]: 0.19
MIC (Cryptococcus neoformans): 1 µg/mL

CCCOC(=S)SC(Cn1ccnc1)c1ccc(Cl)cc1Cl.O=[N+]([O-])O (stereo not drawn)
MIC [1]: 10 µg/mL
MIC (Epidermophyton floccosum): < 0.1 µg/mL
MIC (Nannizzia gypsea): 10 µg/mL
Activity (Candida albicans [2]): Active
MIC (Candida albicans [3]): 30 µg/mL
MIC (Candida albicans [4]): 100 µg/mL
deltaRm [5, 7]: -0.03
MIC (Cryptococcus neoformans): < 0.3 µg/mL

CCCCCOC(=S)SC(Cn1ccnc1)c1ccc(Cl)cc1Cl.O=[N+]([O-])O (stereo not drawn)
MIC (Staphylococcus aureus): 3 µg/mL
MIC [1]: 3 µg/mL
MIC (Epidermophyton floccosum): < 0.1 µg/mL
MIC (Nannizzia gypsea): 3 µg/mL
MIC [6]: 100 µg/mL
MIC (Candida albicans [3]): 3 µg/mL
MIC (Cutibacterium acnes): > 100 µg/mL
MIC (Candida albicans [4]): 3 µg/mL
MIC (Pasteurella multocida): 1 µg/mL
deltaRm [5, 7]: 0.37
MIC (Cryptococcus neoformans): < 1 µg/mL
MIC (Enterococcus faecalis): 10 µg/mL

CCCCCCCCOC(=S)SC(Cn1ccnc1)c1ccc(Cl)cc1Cl.O=[N+]([O-])O (stereo not drawn)
MIC (Staphylococcus aureus): > 100 µg/mL
MIC [1]: 30 µg/mL
MIC (Epidermophyton floccosum): 1 µg/mL
MIC (Nannizzia gypsea): 30 µg/mL
MIC [6]: 30 µg/mL
MIC (Candida albicans [3]): 100 µg/mL
MIC (Cutibacterium acnes): 100 µg/mL
MIC (Candida albicans [4]): 100 µg/mL
MIC (Pasteurella multocida): 1 µg/mL
deltaRm [5, 7]: 1.23
MIC (Cryptococcus neoformans): < 1 µg/mL
MIC (Enterococcus faecalis): 1 µg/mL

O=C(SC(Cn1ccnc1)c1ccc(Cl)cc1Cl)c1ccccc1Cl.O=[N+]([O-])O (stereo not drawn)
MIC (Staphylococcus aureus): 10 µg/mL
MIC [1]: 10 µg/mL
MIC (Epidermophyton floccosum): < 0.1 µg/mL
MIC (Nannizzia gypsea): 10 µg/mL
MIC [6]: 100 µg/mL
MIC (Candida albicans [3]): 30 µg/mL
MIC (Cutibacterium acnes): > 100 µg/mL
MIC (Candida albicans [4]): 30 µg/mL
MIC (Pasteurella multocida): 1 µg/mL
deltaRm [5, 7]: -0.35
MIC (Cryptococcus neoformans): < 1 µg/mL
MIC (Enterococcus faecalis): 30 µg/mL

O=C(OC(Cn1ccnc1)c1ccc(Cl)cc1Cl)c1ccc(Cl)cc1.O=[N+]([O-])O (stereo not drawn)
MIC [1]: 30 µg/mL
MIC (Epidermophyton floccosum): < 0.1 µg/mL
MIC (Nannizzia gypsea): 100 µg/mL
Activity (Candida albicans [2]): inactive
MIC (Candida albicans [3]): 300 µg/mL
MIC (Candida albicans [4]): 300 µg/mL
deltaRm [5, 7]: -0.39
MIC (Cryptococcus neoformans): 3 µg/mL

CCCCCCCC(=O)SC(Cn1ccnc1)c1ccc(Cl)cc1Cl.O=C(O)C(=O)O (stereo not drawn)
MIC (Staphylococcus aureus): 3 µg/mL
MIC [1]: 10 µg/mL
MIC (Epidermophyton floccosum): < 0.1 µg/mL
MIC (Nannizzia gypsea): 30 µg/mL
Activity (Candida albicans [2]): inactive
MIC [6]: 30 µg/mL
MIC (Candida albicans [3]): 10 µg/mL
MIC (Cutibacterium acnes): 100 µg/mL
MIC (Candida albicans [4]): 10 µg/mL
MIC (Pasteurella multocida): 1 µg/mL
deltaRm [5, 7]: 0.44
MIC (Cryptococcus neoformans): < 1 µg/mL
MIC (Enterococcus faecalis): 30 µg/mL

O=C(SC(Cn1ccnc1)c1ccc(Cl)cc1Cl)c1ccc(Cl)cc1.O=[N+]([O-])O (stereo not drawn)
MIC (Staphylococcus aureus): 3 µg/mL
MIC [1]: 10 µg/mL
MIC (Epidermophyton floccosum): < 0.1 µg/mL
MIC (Nannizzia gypsea): 30 µg/mL
Activity (Candida albicans [2]): Active
MIC [6]: > 100 µg/mL
MIC (Candida albicans [3]): 10 µg/mL
MIC (Cutibacterium acnes): > 100 µg/mL
MIC (Candida albicans [4]): 10 µg/mL
MIC (Pasteurella multocida): 1 µg/mL
deltaRm [5, 7]: -0.03
MIC (Cryptococcus neoformans): < 1 µg/mL
MIC (Enterococcus faecalis): 100 µg/mL

O=C(O)C(=O)O.O=C(OC(Cn1ccnc1)c1ccc(Cl)cc1)c1ccccc1Cl (stereo not drawn)
MIC [1]: 10 µg/mL
MIC (Epidermophyton floccosum): 5 µg/mL
MIC (Candida albicans [3]): 100 µg/mL
MIC (Candida albicans [4]): 100 µg/mL
MIC (Microsporum audouinii): 50 µg/mL
deltaRm [5, 7]: -0.49

O=C(O)C(=O)O.O=C(OC(Cn1ccnc1)c1ccc(Cl)cc1Cl)c1ccc([N+](=O)[O-])cc1 (stereo not drawn)
MIC [1]: 10 µg/mL
MIC (Epidermophyton floccosum): 0.33 µg/mL
MIC (Candida albicans [3]): > 300 µg/mL
MIC (Candida albicans [4]): > 300 µg/mL
MIC (Microsporum audouinii): 33 µg/mL
deltaRm [5, 7]: -0.54

Clc1ccc(COC(Cn2ccnc2)c2ccc(Cl)cc2Cl)c(Cl)c1 (stereo not drawn) [MICONAZOLE]
MIC (Staphylococcus aureus): 1 µg/mL (≈ 2.4 µM)
MIC [1]: 3 µg/mL (≈ 7.21 µM)
MIC (Epidermophyton floccosum): < 0.1 µg/mL
MIC (Nannizzia gypsea): 3 µg/mL (≈ 7.21 µM)
Activity (Candida albicans [2]): Active
MIC [6]: 3 µg/mL (≈ 7.21 µM)
MIC (Candida albicans [3]): 30 µg/mL (≈ 72.1 µM)
MIC (Cutibacterium acnes): 10 µg/mL (≈ 24 µM)
MIC (Candida albicans [4]): 30 µg/mL (≈ 72.1 µM)
MIC (Pasteurella multocida): < 0.1 µg/mL
deltaRm [5, 7]: 0
MIC (Cryptococcus neoformans): < 0.3 µg/mL
MIC (Enterococcus faecalis): 10 µg/mL (≈ 24 µM)

CCOC(=S)SC(Cn1ccnc1)c1ccc(Cl)cc1Cl.O=[N+]([O-])O (stereo not drawn)
MIC [1]: < 0.1 µg/mL
MIC (Epidermophyton floccosum): < 0.1 µg/mL
MIC (Candida albicans [3]): 50 µg/mL
MIC (Candida albicans [4]): 50 µg/mL
MIC (Microsporum audouinii): 5 µg/mL
deltaRm [5, 7]: -0.27
MIC (Cryptococcus neoformans): 1 µg/mL
